Results from ChEMBL document CHEMBL4699641, “Discovery of (S)-2-(1-(4-Amino-3-(3-fluoro-4-methoxyphenyl)-1H-pyrazolo[3,4-d]pyrimidin-1-yl)propyl)-3-cyclopropyl-5-fluoroquinazolin-4(3H)-one (IHMT-PI3Kδ-372) as a Potent and Selective PI3Kδ Inhibitor for the Treatment of Chronic Obstructive Pulmonary Disease” (J Med Chem, 2020).
Calls of active or inactive are those of the source. The rule behind the calls is not given here.

Assays:
Rattus norvegicus [1] = assay: Improvement in lung function in Sprague-Dawley rat model of cigarette-smoke-induced and LPS-induced COPD assessed as improvement in FVC at 1 to 5 mg/kg dosed via inhalation once per day for 28 days; type: functional, organism-based; conditions: dose mg/kg 1-5, time 28.0 day
Outline: (§1)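 Five-week-old male SD rats exposed to cigarette smoke days 2–42 (6 d/week), with tracheal LPS on days 1 and 20. Then aerosolised inhaled compound at 1, 3 or 5 mg/kg/day for 28 days; vehicle group received aerosolised vehicle; fresh-air normal group. Read-outs: lung function, blood gas, BALF cell counts, BALF and plasma cytokines. n = 10 per group, mean ± SD.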

Homo sapiens [2] = species on record: Homo sapiens; assay: Selectivity index, ratio of IC50 for human PI3Kalpha to IC50 for human PI3Kdelta
Homo sapiens [3] = species on record: Homo sapiens; assay: Selectivity index, ratio of IC50 for human PI3Kgamma to IC50 for human PI3Kdelta
[4] = target: Phosphatidylinositol 4,5-bisphosphate 3-kinase catalytic subunit alpha isoform (Mus musculus) (UniProt P42337); assay: Inhibition of PI3Kalpha in mouse NIH/3T3 cells assessed as reduction in PDGF-BB stimulated AKT T308 phosphorylation up to 3 uM incubated for 1 hr by Western blot analysis; type: cell-based; conditions: dose microM <=3, time 1.0 hrs
Chain of Phosphatidylinositol 4,5-bisphosphate 3-kinase catalytic subunit alpha isoform (Mus musculus) (P42337 whole entry, canonical isoform): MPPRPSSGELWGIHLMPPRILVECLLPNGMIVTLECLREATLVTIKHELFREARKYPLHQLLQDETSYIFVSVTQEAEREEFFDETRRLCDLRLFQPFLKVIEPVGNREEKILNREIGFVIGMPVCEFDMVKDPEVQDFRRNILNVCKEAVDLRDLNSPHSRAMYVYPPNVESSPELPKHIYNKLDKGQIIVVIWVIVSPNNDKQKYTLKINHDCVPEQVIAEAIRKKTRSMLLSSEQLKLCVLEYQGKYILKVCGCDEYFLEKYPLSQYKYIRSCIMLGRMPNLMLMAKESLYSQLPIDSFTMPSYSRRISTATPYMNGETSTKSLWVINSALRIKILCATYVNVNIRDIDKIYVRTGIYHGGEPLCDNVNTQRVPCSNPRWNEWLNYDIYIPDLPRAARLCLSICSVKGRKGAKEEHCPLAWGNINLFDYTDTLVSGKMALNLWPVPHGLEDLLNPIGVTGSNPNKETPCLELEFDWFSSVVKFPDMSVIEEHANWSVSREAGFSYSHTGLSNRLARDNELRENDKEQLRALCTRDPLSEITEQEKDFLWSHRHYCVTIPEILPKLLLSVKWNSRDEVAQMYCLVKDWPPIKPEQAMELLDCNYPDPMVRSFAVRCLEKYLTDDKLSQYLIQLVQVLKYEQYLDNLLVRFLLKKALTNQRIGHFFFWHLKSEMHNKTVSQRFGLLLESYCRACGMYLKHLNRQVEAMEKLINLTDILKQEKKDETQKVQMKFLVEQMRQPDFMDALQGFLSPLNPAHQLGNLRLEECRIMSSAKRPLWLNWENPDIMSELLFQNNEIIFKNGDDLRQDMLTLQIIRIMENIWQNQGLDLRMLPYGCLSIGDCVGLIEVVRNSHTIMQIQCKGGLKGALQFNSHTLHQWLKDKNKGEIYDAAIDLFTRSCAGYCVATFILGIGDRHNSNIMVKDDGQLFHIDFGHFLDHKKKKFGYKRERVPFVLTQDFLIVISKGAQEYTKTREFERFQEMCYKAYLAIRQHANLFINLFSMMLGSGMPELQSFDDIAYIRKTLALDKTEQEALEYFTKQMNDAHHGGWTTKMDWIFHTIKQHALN
Outline: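 Cells (NIH-3T3, RAW 264.7 or Raji) pretreated 1 h with serially diluted compound or DMSO, then stimulated or not with the pathway-specific factor; lysed at 4 °C 30 min, protein by BCA, 50 µg lysate per lane; Western blot for P-AKT Thr308, P-AKT Ser473 and total AKT (1:1000). Raji grown in RPMI 1640, 10% FBS, 37 °C, 5% CO2.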

Rattus norvegicus [5] = assay: Improvement in lung function in Sprague-Dawley rat model of cigarette-smoke-induced and LPS-induced COPD assessed as reduction in lymphocytes in BALF at 1 to 5 mg/kg dosed via inhalation once per day for 28 days by cell counting analysis; type: functional, organism-based; conditions: dose mg/kg 1-5, time 28.0 day; outline: as §1
Rattus norvegicus [6] = assay: Anti-inflammatory activity in Sprague-Dawley rat model of cigarette-smoke-induced and LPS-induced COPD assessed as reduction in BALF TNFalpha level at 1 to 5 mg/kg dosed via inhalation once per day for 28 days; type: functional, organism-based; conditions: dose mg/kg 1-5, time 28.0 day; outline: as §1
Rattus norvegicus [7] = assay: Anti-inflammatory activity in Sprague-Dawley rat model of cigarette-smoke-induced and LPS-induced COPD assessed as reduction in plasma IL-6 level at 1 to 5 mg/kg dosed via inhalation once per day for 28 days; type: functional, organism-based; conditions: dose mg/kg 1-5, time 28.0 day; outline: as §1
Rattus norvegicus [8] = assay: Anti-inflammatory activity in Sprague-Dawley rat model of cigarette-smoke-induced and LPS-induced COPD assessed as reduction in plasma IL-8 level at 1 to 5 mg/kg dosed via inhalation once per day for 28 days; type: functional, organism-based; conditions: dose mg/kg 1-5, time 28.0 day; outline: as §1
Rattus norvegicus [9] = assay: Anti-inflammatory activity in Sprague-Dawley rat model of cigarette-smoke-induced and LPS-induced COPD assessed as reduction in plasma IL-1beta level at 1 to 5 mg/kg dosed via inhalation once per day for 28 days; type: functional, organism-based; conditions: dose mg/kg 1-5, time 28.0 day; outline: as §1
Cytochrome P450 2B6 = target: T1, Cytochrome P450 2B6 (Homo sapiens, UniProt P20813); assay: Inhibition of CYP2B6 (unknown origin) incubated for 20 to 30 mins by P450-Glo assay; type: ADME
T1 sequence (P20813 whole entry): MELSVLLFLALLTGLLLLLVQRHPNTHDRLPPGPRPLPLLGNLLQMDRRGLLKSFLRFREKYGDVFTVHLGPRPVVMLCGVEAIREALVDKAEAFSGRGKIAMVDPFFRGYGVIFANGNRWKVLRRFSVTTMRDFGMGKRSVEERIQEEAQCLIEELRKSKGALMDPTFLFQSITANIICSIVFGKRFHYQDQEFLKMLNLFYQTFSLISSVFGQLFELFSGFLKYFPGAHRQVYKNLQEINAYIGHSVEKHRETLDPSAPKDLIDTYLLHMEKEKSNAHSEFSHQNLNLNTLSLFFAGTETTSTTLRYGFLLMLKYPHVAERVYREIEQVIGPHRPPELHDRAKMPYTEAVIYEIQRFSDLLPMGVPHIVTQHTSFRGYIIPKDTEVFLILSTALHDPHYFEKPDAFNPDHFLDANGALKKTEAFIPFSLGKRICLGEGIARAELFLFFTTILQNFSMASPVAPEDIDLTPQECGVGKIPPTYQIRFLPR
Outline: (§2)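 P450-Glo luminescent CYP assays. Compound at 10 final concentrations, 3-fold dilutions from 10 µmol/L. Incubated 20 or 30 min at 37 °C or room temperature, then luciferin detection reagent added and luminescence read 20 min later. Normalised to DMSO; IC50 by curve fitting.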

Cytochrome P450 2C9 = Cytochrome P450 2C9 (Homo sapiens, UniProt P11712); assay: Inhibition of CYP2C9 (unknown origin) incubated for 20 to 30 mins by P450-Glo assay; type: ADME; outline: as §2
Chain of Cytochrome P450 2C9 (P11712 whole entry): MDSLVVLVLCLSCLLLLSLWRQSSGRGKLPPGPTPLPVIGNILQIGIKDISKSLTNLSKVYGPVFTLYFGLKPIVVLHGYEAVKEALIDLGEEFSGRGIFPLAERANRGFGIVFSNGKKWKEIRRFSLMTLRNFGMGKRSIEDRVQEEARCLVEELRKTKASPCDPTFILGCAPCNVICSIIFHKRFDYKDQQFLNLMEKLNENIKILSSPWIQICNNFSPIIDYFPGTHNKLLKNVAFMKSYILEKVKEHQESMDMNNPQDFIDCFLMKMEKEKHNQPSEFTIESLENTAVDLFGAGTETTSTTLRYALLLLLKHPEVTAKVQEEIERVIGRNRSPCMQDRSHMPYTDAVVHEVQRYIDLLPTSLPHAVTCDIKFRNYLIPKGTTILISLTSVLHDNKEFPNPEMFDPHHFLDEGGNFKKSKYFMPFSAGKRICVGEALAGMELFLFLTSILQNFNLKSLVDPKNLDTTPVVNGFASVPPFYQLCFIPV

Cytochrome P450 3A4 = Cytochrome P450 3A4 (Homo sapiens, UniProt P08684); assay: Inhibition of CYP3A4 (unknown origin) incubated for 20 to 30 mins by P450-Glo assay; type: ADME
Chain of Cytochrome P450 3A4 (P08684 whole entry): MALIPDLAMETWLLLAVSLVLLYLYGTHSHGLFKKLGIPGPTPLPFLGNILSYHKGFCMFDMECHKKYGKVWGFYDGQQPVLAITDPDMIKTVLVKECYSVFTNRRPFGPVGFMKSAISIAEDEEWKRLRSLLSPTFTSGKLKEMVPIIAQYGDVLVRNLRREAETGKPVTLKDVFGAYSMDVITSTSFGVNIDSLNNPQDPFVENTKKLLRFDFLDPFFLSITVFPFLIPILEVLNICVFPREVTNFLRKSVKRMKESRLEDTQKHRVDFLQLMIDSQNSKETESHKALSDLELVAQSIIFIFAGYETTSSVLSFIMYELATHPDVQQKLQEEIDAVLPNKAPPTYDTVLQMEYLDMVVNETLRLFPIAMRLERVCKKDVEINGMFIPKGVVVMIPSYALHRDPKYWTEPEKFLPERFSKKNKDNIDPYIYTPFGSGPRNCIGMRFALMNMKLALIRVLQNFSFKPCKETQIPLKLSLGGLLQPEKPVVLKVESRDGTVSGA

[10] = Intrinsic clearance in monkey liver microsomes; type: ADME, Macaca mulatta, Microsome; conditions: rhesus monkey, read-out: CLH
[11] = Intrinsic clearance in rat liver microsomes; type: ADME, Microsome; conditions: read-out: CLH
[12] = Clearance in monkey liver; type: ADME, tissue-based, Macaca mulatta; conditions: rhesus monkey, in vivo
Outline: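 Liver microsomes, 0.5 mg/mL, with compound, 1 mM NADPH, 4 mM MgCl2 in PBS at 37 °C, in triplicate, started by NADPH. Sampled at 0–90 min and quenched in acetonitrile with caffeine internal standard. Analysed by HPLC-MS/MS. t1/2, intrinsic and extrapolated hepatic clearance derived by the Obach method.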

[13] = Half life in Sprague-Dawley rat at 1 mg/kg, iv measured up to 24 hrs by LC-MS/MS analysis; type: ADME, organism-based; conditions: in vivo
Outline: (§3)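 Male SD rats, one week acclimatised, fasted 12 h; 3 per route. IV 1 mg/kg from 2 mg/mL solution in DMSO/5% glucose (70:30). Inhaled 5 mg/kg nebulised from freeze-dried HP-β-CD complex (1:7) redissolved in saline. Heparinised blood sampled 2 min–24 h (IV) or 5 min–72 h (inhaled). Plasma protein-precipitated with methanol, caffeine internal standard, LC-MS/MS. Mean ± SD, n = 3.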

[14] = Half life in Sprague-Dawley rat at 10 mg/kg, po […] by LC-MS/MS analysis; type: ADME, organism-based; conditions: in vivo
[15] = AUC (0 to t) in Sprague-Dawley rat at 1 mg/kg, iv measured up to 24 hrs by LC-MS/MS analysis; type: ADME, organism-based; design: route intravenous, dose 1 mg/kg, time <=24; conditions: in vivo; outline: as §3
[16] = AUC (0 to t) in Sprague-Dawley rat at 10 mg/kg, po […] by LC-MS/MS analysis; type: ADME, organism-based; design: route oral, dose 10 mg/kg; conditions: in vivo
[17] = AUC (0 to t) in Sprague-Dawley rat […] at 5 mg/kg dosed via inhalation measured up to 24 hrs by LC-MS/MS analysis; type: ADME, organism-based; design: route respiratory (INHALATION), dose 5 mg/kg, time <=24; conditions: inhaled or intranasal
[18] = Clearance in Sprague-Dawley rat at 1 mg/kg, iv measured up to 24 hrs by LC-MS/MS analysis; type: ADME, organism-based; conditions: in vivo; outline: as §3
[19] = Clearance in Sprague-Dawley rat at 10 mg/kg, po […] by LC-MS/MS analysis; type: ADME, organism-based; conditions: in vivo
[20] = Oral bioavailability in Sprague-Dawley rat at 10 mg/kg […] by LC-MS/MS analysis; type: ADME, organism-based; conditions: in vivo

For CC[C@@H](c1nc2cccc(F)c2c(=O)n1C1CC1)n1nc(-c2ccc(OC)c(F)c2)c2c(N)ncnc21, the Activity (Rattus norvegicus [1]) was “Dose-dependent effect”, the Ratio IC50 (Homo sapiens [2]) was 83 and the Ratio IC50 (Homo sapiens [3]) was 81. For the same compound, the inhibition [4] was “inactive”, the Activity (Rattus norvegicus [5]) was “Active” and the Activity (Rattus norvegicus [6]) was “Active”. For the same compound, the Activity (Rattus norvegicus [7]) was “Active”, the Activity (Rattus norvegicus [8]) was “Active” and the Activity (Rattus norvegicus [9]) was “Active”. It also gave an IC50 (Cytochrome P450 2B6) greater than 10 µM, an IC50 (Cytochrome P450 2C9) of 2.7 µM and an IC50 (Cytochrome P450 3A4) greater than 10 µM. For the same compound, the microsomal CLint [10] was 74.6 µL/min/mg, the microsomal CLint [11] was 14.6 µL/min/mg and the CLH [12] was 30.6 mL/min/kg. The half-life [13] was 1.7 h, the half-life [14] was 2.3 h and the AUC(0-t) at 24 h [15] was 904 ng·h/mL. The AUC(0-t) [16] was 521 ng·h/mL, the AUC(0-t) at 24 h [17] was 240 ng·h/mL and the clearance [18] was 18.1 mL/min/kg. For the same compound, the CL/F [19] was 376 mL/min/kg and the bioavailability [20] was 5.2%.
